Legend:
[1] = system: Normal human epidermal melanocytes; assay: Melanin quantification assay in normal human melanocytes; assay type: cell-based; settings: 50 μM, 72 hours
Procedure, shortened: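 Normal human epidermal melanocytes in Medium 254 with HMGS, trypsinized into M2 medium and seeded at 1 × 10^5 cells/well. After 24 h, treated for 72 h at 37°C. […] Cell pellets dissolved in 1N NaOH at 70°C for 1 h and spun at 10,000 × g for 10 min. Supernatant OD405 measured.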

[2] = system: Normal human epidermal melanocytes; assay: Cell viability; assay type: cell-based; settings: concentration ranging from 0 to 50 μM
Procedure, shortened: (§1)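 Normal human epidermal melanocytes grown in Medium 254 with HMGS. Confluent cells trypsinized, resuspended in Melanocyte Growth Medium M2 and seeded at 2 × 10^4 cells/well. After 24 h, exposed to test compound at 5 or 50 μM at 37°C for 72 h. […] Viability read by MTT.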

Cell viability = assay type: cell-based, human; settings: human, normal human epidermal melanocytes
Procedure, shortened: as §1

mushroom tyrosinase = assay: Mushroom tyrosinase inhibition assay and IC50 determination; assay type: biochemical
ICR male mice = assay: Acute oral toxicity study in mice; assay type: in vivo
Procedure, shortened: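 ICR male mice (Crl:CD1), 24 animals randomized into 4 groups of six. Single oral gavage at 1500, 3000 or 6000 mg/kg, or vehicle (4% Tween 80 in water for injection), at 20 ml/kg adjusted to pre-dose body weight. Mortality checked twice daily and clinical signs once daily, SD3–SD14. Body weight taken SD1, SD8 and SD15. Gross necropsy of thoracic and abdominal cavities on SD15.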

zebrafish embryos = assay: Zebrafish in vivo assay; settings: for decrease of pigmentation level of zebrafish: 50 μM, 9 to 57 hpf (48 h exposure)
Procedure, shortened: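 Synchronized zebrafish embryos, three per well in 200 μl embryo medium. Test compound solutions (in 1% DMSO), 10–50 μM, added from 9 to 57 hpf (48 h exposure). […] At 57 hpf, embryos anesthetized in tricaine, mounted in 1% methyl cellulose and photographed under a stereomicroscope. Body pigmentation scored by phenotype and by image pixel measurement.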

In the case of `OC[C@H]1O[C@H](Oc2ccc(O)cc2)[C@H](O)[C@@H](O)[C@@H]1O` [α-arbutin], the “decrease of melanin content” value [1] is reported as “very few or no melanin content decrease”.
In the case of `OC[C@H]1O[C@@H](Oc2ccc(O)cc2)[C@H](O)[C@@H](O)[C@@H]1O` [β-arbutin], the “decrease of melanin content” value [1] is reported as “very few or no melanin content decrease”.
In the case of `Oc1ccc(CSCc2ccc(O)cc2)cc1` [T1, bis(4-hydroxybenzyl)sulfide], the “cytotoxicity to normal human melanocyte cells” value [2] is reported as “non-cytotoxic”, the viability at 72 h, 5 µM (Cell viability) is reported as 99.2% and the viability at 72 h, 50 µM (Cell viability) is reported as 97.2%. The Ki (mushroom tyrosinase; Dixon plot) was 58 ± 6 nM, the type of inhibition (mushroom tyrosinase; Dixon plot) was “strong competitive inhibitor” and the IC50 (mushroom tyrosinase; L-tyrosine substrate, dopachrome at 475 nm, triplicate) was 530 nM. The “dose with no adverse toxic effects” value (ICR male mice; ICR mice, single oral dose) was “up to 6000 mg/kg”, the “body weight and body gain versus control mice” value (ICR male mice; single oral dose 1500, 3000, and 6000 mg/kg) was “no difference” and the “death and clinical symptoms” value (ICR male mice; single oral dose 1500, 3000, and 6000 mg/kg, 14 days observation) was “no death and abnormal clinical symptom”. The “gross lesions at necropsy” value (ICR male mice; single oral dose 1500, 3000, and 6000 mg/kg, SD15) was “no observable gross lesion”, the “decrease of pigmentation level of zebrafish” value (zebrafish embryos) was “about 41.4%” and the “decrease of pigmentation relative to kojic acid” value (zebrafish embryos; both at 50 μM) was 3 fold. The “adverse side effects in zebrafish” value (zebrafish embryos; zebrafish, in vivo) was “without any adverse side effects”.
With `O=c1cc(CO)occ1O` [kojic acid, reference compound] the “decrease of melanin content” value [1] was “very few or no melanin content decrease” and the “decrease of pigmentation level of zebrafish” value (zebrafish embryos) was 12.9%.
